Compound activity: PubChem BioAssay, The Scripps Research Institute Molecular Screening Center
CHRM4 agonist: agonists of human muscarinic M4 receptor (CHRM4); 360,000 tested, 0.14% active; CHO-K1 hM4/Gqi5, Fluo-8 calcium fluorescence; vehicle 0%, full acetylcholine response 100%; P08173; activation, % at 3 µM;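 active means activation above the run mean over all test wells plus 3 SD, cut at about 32% in these data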;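 further: peak over basal fluorescence ratio per well then scaled between controls; 0% = DMSO wells and 100% = acetylcholine at EC100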
Target sequence (P08173 whole entry, looked up): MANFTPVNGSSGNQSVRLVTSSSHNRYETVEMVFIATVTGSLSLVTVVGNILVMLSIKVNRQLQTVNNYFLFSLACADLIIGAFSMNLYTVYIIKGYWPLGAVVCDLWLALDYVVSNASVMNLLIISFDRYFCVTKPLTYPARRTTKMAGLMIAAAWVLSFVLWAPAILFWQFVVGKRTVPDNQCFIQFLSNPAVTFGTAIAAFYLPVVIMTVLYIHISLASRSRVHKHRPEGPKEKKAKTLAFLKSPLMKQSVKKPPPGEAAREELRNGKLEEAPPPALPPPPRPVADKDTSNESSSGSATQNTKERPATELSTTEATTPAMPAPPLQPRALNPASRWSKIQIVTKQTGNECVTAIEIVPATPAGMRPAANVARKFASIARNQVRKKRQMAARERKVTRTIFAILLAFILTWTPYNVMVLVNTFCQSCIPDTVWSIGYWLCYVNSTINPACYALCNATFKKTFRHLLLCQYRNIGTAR
M4 PAM: potentiates acetylcholine response at human M4 receptor; AID 624126; P08173; 360,000 tested, 0.4% active; activation, % at 3 µM; CHO-K1 hM4/Gqi5, Fluo-8 calcium fluorescence, ACh EC20; 0% = ACh EC20, 100% = maximal ACh;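 active means activation above its plate's cutoff, the mean activation of sample wells plus 3 SD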
M5 antag: CHRM5 antagonism in calcium assay; inhibition, % at 3 µM; CHO-hM5 cells, Fluo-8 calcium fluorescence, ACh EC80; 360,000 tested, 0.59% active; P08912;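 active means inhibition above a per-plate cutoff, the mean of that plate's test compounds plus 3 SD, cut at about 27% in these data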;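 further: 0% = acetylcholine EC80 with DMSO and 100% = DMSO without agonist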
M5 ag: agonists of human muscarinic M5 receptor (CHRM5); P08912; 360,000 tested, 0.19% active; AID 624037; activation, % at 3 µM; CHO-K1 hM5 cells, Fluo-8 calcium fluorescence; 0% DMSO wells, 100% maximal acetylcholine response;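 active means activation above the run's mean over test compounds plus 3 SD, cut at about 23% in these data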;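 further: signal is peak over basal fluorescence ratio across the kinetic read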
M4 antag: antagonists of human muscarinic M4 receptor (CHRM4) | P08173 | CHO-hM4 cells, ACh EC80, Fluo-8 calcium fluorescence | inhibition, % at 3 µM | 360,000 tested, 0.73% active | AID 624125;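 active means inhibition above its plate's cutoff, the mean inhibition of sample wells plus 3 SD, cut at about 27% in these data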;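 further: 0% = acetylcholine EC80 with DMSO and 100% = DMSO without agonist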
CHRM5 PAM: potentiates acetylcholine response at human M5 receptor; P08912; CHO-K1 hM5, Fluo-8 calcium, ACh EC20 PAM; 0% = ACh EC20, 100% = ACh EC100; activation, % at 3 µM; 360,000 tested, 0.3% active; AID 624038;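 active means activation above the run cutoff, the mean activation of all test compounds plus 3 SD, cut at about 18% in these data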
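Measured by: Fluo-8 calcium fluorescence; material: human M5 receptor in CHO-K1 cells; schedule: Post-acetylcholine fluorescence recording 140 s; benchmarks: low control EC20 acetylcholine (0%), high control EC100 acetylcholine (100%); read-out: Max/basal fluorescence ratio as % of EC20–EC100 ACh window; compound: single dose, 3 µM nominal final test concentration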
Active calls of the source: *. Sampled rows, rich in hits. Any-hit rate of the full collection: about 1.8%.

SMILES | CHRM4 agonist | M4 PAM | M5 antag | M5 ag | M4 antag | CHRM5 PAM
COc1ccccc1NC(=S)NCCc1ccc(S(N)(=O)=O)cc1 | 0 | -3 | 4 | 0 | -8 | -1
COCCn1c2nc(=O)n(-c3ccccc3)c(=O)c-2nc2ccccc21 | 65* | -12 | 8 | 28* | 17 | -6
COC(=O)CCC(=O)Nc1ccc(S(=O)(=O)N2CCCCCC2)cc1 | 1 | 21 | -7 | -1 | -15 | 19*
CC(C)COc1ccc(C(=O)Nc2sc3c(c2C(=O)O)CC(C)(C)OC3)cc1 | 14 | -5 | 34* | 2 | 3 | -18
Cc1c(C(=O)NCc2ccccc2C(F)(F)F)sc(=O)n1Cc1ccc(S(=O)(=O)N(C)C)cc1 | 8 | -8 | 2 | -3 | 6 | -14
CCN(CC)C(=O)N1c2ccccc2Sc2ccccc21 | -2 | -4 | 9 | -9 | 2 | -6
C=CCNC(=S)Nc1ccc(OC(F)F)c(Cl)c1 | 19 | -5 | 29* | 3 | 15 | -14
CCN1CCN(CCC(=O)Nc2ccc(Br)c(C)c2)CC1 | 5 | 0 | -13 | -6 | -19 | 20*
CC(C)Oc1cc(F)ccc1-c1cc(C(=O)Nc2cccc(C(F)(F)F)c2)[nH]n1 | 1 | -11 | 7 | -1 | 13 | -10
COc1ccc(-n2c(C)c(C(C)=O)c(C(C)=O)c2C)cc1OC | 1 | 17* | -5 | -2 | -20 | -3
COc1ccc(C2Nc3cc(OC)ccc3-n3cccc32)cc1 (centres undefined) | 2 | 17* | 4 | 2 | -19 | 13
O=C(CSc1nnc(NC(=O)c2ccco2)s1)Nc1ccccc1F | 2 | 25* | -6 | -8 | -2 | 2
O=C(C1=C[C@H](c2coc3ccccc3c2=O)C[C@H](OCCCCO)O1)N1CCN(Cc2ccccc2)CC1 | 4 | -3 | 62* | -9 | -2 | -25
O=c1c2cc(F)ccc2sn1-c1ccccc1 | 30 | -5 | 12 | 24* | 14 | 2
CC(=O)c1ccc(S(=O)(=O)Nc2ccc(C(=O)N3CCC3)cc2)cc1 | 0 | -4 | 3 | 1 | 8 | 3
O=C(CCSc1nnc(-c2ccncc2)o1)Nc1ccccc1 | 2 | 6 | -7 | 0 | -10 | 3
COc1ccc(-c2sc(Nc3ccccc3)n[n+]2-c2ccc(F)cc2)cc1Br | 1 | 14 | 14 | -5 | 10 | -5
CN(C)CCCn1c(=O)n(CCc2ccccc2)c(=O)c2c3c(sc21)CCCCC3 | 25 | -13 | 26 | -1 | 22 | -18
c1ccc(-c2csc3ncnc(NCC4COc5ccccc5O4)c23)cc1 (centres undefined) | 5 | -10 | 38* | -4 | 38* | -16
Cc1cc(N)n(-c2ccc([N+](=O)[O-])cc2)n1 | 3 | 10 | -18 | 5 | -15 | 20*
O=C1C=CC(=Nc2ccc(F)cc2)O1 | 2 | 9 | -11 | -2 | -21 | 22*
Cc1ccccc1OCCCN1C(=O)C(=O)c2cccc(C)c21 | 18 | -8 | 1 | 26* | -4 | -3
CCOC1=C2CN(S(=O)(=O)c3ccc(C)cc3)[C@H](c3cccc4ccccc34)C[C@H]2[C@H]2C(=O)N(c3ccccc3)C(=O)[C@H]2C1 | 2 | -2 | 10 | 1 | 6 | -4
CCN(c1ccccc1)S(=O)(=O)c1ccc2c(c1)CC(C)N2C(=O)C1CC1 (centres undefined) | 16 | -8 | 27* | 0 | 8 | -9
COC(=O)c1cc(Br)c(=O)n(-c2cccc(F)c2)c1 | 0 | 5 | -1 | -8 | 0 | 6
SMILES | CHRM4 agonist | M4 PAM | M5 antag | M5 ag | M4 antag | CHRM5 PAM
CCOC(=O)C1CCCN(C2CCN(Cc3nc(-c4ccccc4)no3)CC2)C1 (centres undefined) | 1 | -12 | 45* | -10 | 14 | -18
CCN(CC)c1ccc(Nc2nc(N3CCOCC3)c3ccccc3n2)cc1 | 7 | -21 | 30* | -5 | 20 | -15
CC(C1=C(CCN(C)C)Cc2ccccc21)c1ccccn1 (centres undefined) | 0 | -10 | 7 | -13 | 64* | -37
CCN(C[C@H]1N[C@@](CC)(C(=O)OC)[C@H]2C(=O)N(C)C(=O)[C@@H]12)C(=O)c1ccc(C(C)(C)C)cc1 | 1 | 1 | -7 | 0 | -10 | 1
CCCCCCCCCCC[N+](C)(C)CC/C=C1/c2ccccc2Sc2ccc(Cl)cc21 | 1 | -19 | 82* | -8 | 52* | -18
COc1ccc(OC)c(-n2c(SCC(=O)NCc3ccco3)nnc2-c2c[nH]c3ccccc23)c1 | 0 | -12 | -4 | -1 | 40* | -5
COc1ccc(N2CCOCC2)c(NC(=O)c2cccnc2)c1 | 2 | 5 | 4 | -4 | -3 | 3
COCc1nc2sc3c(c2c(=O)[nH]1)CCCC3 | 10 | -7 | 13 | 1 | -6 | -13
COc1cc(/C=C(\C(=O)O)c2ccc(S(=O)(=O)N3CCCC3)s2)ccc1OCCC(C)C | 0 | 1 | 4 | -2 | -4 | -9
CCCS(=O)(=O)n1nc(-c2ccc(C)cc2)cc1N | -1 | -3 | 5 | -2 | -5 | -5
O=C(COc1ccccc1)NC1CCCCC1 | 1 | 10 | 3 | -1 | 0 | -3
CN(C)c1ccc(C=c2c3ccccc3n3c2c2ccccc2[n+]3C)cc1 | 4 | -8 | 22 | -7 | 33* | -9
CCN(CC)CCCn1c2c(c(SCC(=O)Nc3nc4ccccc4s3)nc1=O)CCC2 | 2 | -2 | 1 | -8 | -19 | 1
CCc1c(C)sc(NC(=O)C2CC2c2ccccc2)c1C(N)=O (centres undefined) | 1 | 5 | 3 | -3 | 27* | -1
CCSc1ncc(Cl)c(C(=O)Nc2ccc(S(=O)(=O)Nc3onc(C)c3C)cc2)n1 | 0 | 10 | 48* | 4 | 1 | 3
CCOC(=O)C1=C(CC)Nc2ccccc2N/C1=N\S(=O)(=O)c1cc(Br)ccc1Br | 29 | -17 | 65* | 2 | 15 | -16
O=C(NC1CCCC1)C1CC(=O)N(c2ccccc2)C1 (centres undefined) | 0 | -2 | 2 | 0 | 6 | 3
O=C(CN1CCN(C(=O)CNC(=O)c2ccc3c(c2)OCO3)CC1)Nc1ccccc1Cl | 3 | -1 | -6 | 3 | 3 | 2
